Active and inactive are the calls of the source. No cut-off for these calls is given here.
Legend:
Pseudomonas aeruginosa [1] = assay: Antimicrobial activity against Pseudomonas aeruginosa MTCC 741 at 1 mg/disc after 24 hrs by disc diffusion assay; format: functional
How it was run: (§1)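 Disc diffusion on Mueller Hinton agar. Inoculum was grown in MHB for 24 h at 37 °C, swabbed onto the plates and dried for 10 min. Discs with 1 mg compound were left 30 min at room temperature for diffusion, then incubated at 37 °C for 24 h. Inhibition zone was read in mm; run twice. Solvent was the negative control, streptomycin the positive control.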

Candida albicans [2] = assay: Antimicrobial activity against Candida albicans MTCC 227 at 1 mg/disc after 24 hrs by disc diffusion assay; format: functional
Malassezia pachydermatis [3] = assay: Antimicrobial activity against Malassezia pachydermatis at 1 mg/disc after 24 hrs by disc diffusion assay; format: functional
Bacillus subtilis [4] = assay: Antimicrobial activity against Bacillus subtilis MTCC 441 after 24 hrs by two fold dilution method; format: functional; conditions: MTCC 441, 24 h
How it was run: (§2)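 Broth two-fold serial dilution in 96-well plates from 1000 to 7.81 µg/mL, compound in DMSO (2%). Inoculum was grown in MHB for 24 h at 37 °C; plates were incubated 24 h at 37 °C. 5 µL of broth was spotted onto MHA; MIC was the lowest concentration with no visible growth on agar. Streptomycin was the positive control.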

Micrococcus luteus [5] = assay: Antimicrobial activity against Micrococcus luteus MTCC 106 after 24 hrs by two fold dilution method; format: functional; conditions: MTCC 106, 24 h; how it was run: as §2
Klebsiella aerogenes [6] = assay: Antimicrobial activity against Enterobacter aerogenes MTCC 111 after 24 hrs by two fold dilution method; format: functional; conditions: MTCC 111, 24 h; how it was run: as §2
Staphylococcus aureus [7] = assay: Antimicrobial activity against Staphylococcus aureus MTCC 96 after 24 hrs by two fold dilution method; format: functional; conditions: MTCC 96, 24 h; how it was run: as §2
Salmonella typhimurium [8] = assay: Antimicrobial activity against Salmonella typhimurium MTCC 1251 after 24 hrs by two fold dilution method; format: functional, Salmonella enterica subsp. enterica serovar Typhimurium; conditions: Salmonella enterica, MTCC 1251, 24 h; how it was run: as §2
Klebsiella pneumoniae [9] = assay: Antimicrobial activity against Klebsiella pneumoniae MTCC 109 after 24 hrs by two fold dilution method; format: functional; conditions: MTCC 109, 24 h; how it was run: as §2
Proteus vulgaris [10] = assay: Antimicrobial activity against Proteus vulgaris MTCC 1771 after 24 hrs by two fold dilution method; format: functional; conditions: MTCC 1771, 24 h; how it was run: as §2
Staphylococcus aureus [11] = assay: Antimicrobial activity against methicillin-resistant Staphylococcus aureus MTCC 96 after 24 hrs by two fold dilution method; format: functional; conditions: MTCC 96, 24 h; how it was run: as §2
[12] = tested on: Salmonella enterica subsp. enterica serovar Paratyphi B; assay: Antimicrobial activity against Salmonella paratyphi B after 24 hrs by two fold dilution method; format: functional; how it was run: as §2
Shigella flexneri [13] = assay: Antimicrobial activity against Shigella flexneri MTCC 1457 after 24 hrs by two fold dilution method; format: functional; conditions: MTCC 1457, 24 h; how it was run: as §2
Pseudomonas aeruginosa [14] = assay: Antimicrobial activity against Pseudomonas aeruginosa MTCC 741 after 24 hrs by two fold dilution method; format: functional; conditions: MTCC 741, 24 h; how it was run: as §2
Candida albicans [15] = assay: Antimicrobial activity against Candida albicans MTCC 227 after 48 to 72 hrs by two fold dilution method; format: functional
How it was run: (§3)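 Yeast was grown in Sabouraud dextrose broth at 28 °C for 48 h and tested per CLSI reference methods. Two-fold serial dilutions from 1000 to 7.81 µg/mL, compound in DMSO (2%), in 96-well plates, incubated 48–72 h at 28 °C. MIC was the lowest concentration with no visible fungal growth. Ketoconazole was the positive control.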

Malassezia pachydermatis [16] = assay: Antimicrobial activity against Malassezia pachydermatis after 48 to 72 hrs by two fold dilution method; format: functional; how it was run: as §3
Bacillus subtilis [17] = assay: Bactericidal activity against Bacillus subtilis MTCC 441 after 24 hrs by two fold dilution method; format: functional; conditions: MTCC 441, 24 h
How it was run: (§4)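 Tubes held 5 mL MHB with two-fold dilutions from 1000 to 7.81 µg/mL and were inoculated with 5 × 10^5 to 1 × 10^6 cells in 0.1 mL MHB, incubated without shaking. Turbidity was checked at 20 h, tubes vortexed and re-incubated 4 h.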

Micrococcus luteus [18] = assay: Bactericidal activity against Micrococcus luteus MTCC 106 after 24 hrs by two fold dilution method; format: functional; conditions: MTCC 106, 24 h; how it was run: as §4
Klebsiella aerogenes [19] = assay: Bactericidal activity against Enterobacter aerogenes MTCC 111 after 24 hrs by two fold dilution method; format: functional; conditions: MTCC 111, 24 h; how it was run: as §4
Staphylococcus aureus [20] = assay: Bactericidal activity against Staphylococcus aureus MTCC 96 after 24 hrs by two fold dilution method; format: functional; conditions: MTCC 96, 24 h; how it was run: as §4
Salmonella typhimurium [21] = assay: Bactericidal activity against Salmonella typhimurium MTCC 1251 after 24 hrs by two fold dilution method; format: functional, Salmonella enterica subsp. enterica serovar Typhimurium; conditions: Salmonella enterica, MTCC 1251, 24 h; how it was run: as §4
Klebsiella pneumoniae [22] = assay: Bactericidal activity against Klebsiella pneumoniae MTCC 109 after 24 hrs by two fold dilution method; format: functional; conditions: MTCC 109, 24 h; how it was run: as §4
Proteus vulgaris [23] = assay: Bactericidal activity against Proteus vulgaris MTCC 1771 after 24 hrs by two fold dilution method; format: functional; conditions: MTCC 1771, 24 h; how it was run: as §4
Staphylococcus aureus [24] = assay: Bactericidal activity against methicillin-resistant Staphylococcus aureus MTCC 96 after 24 hrs by two fold dilution method; format: functional; conditions: MTCC 96, 24 h; how it was run: as §4
[25] = tested on: Salmonella enterica subsp. enterica serovar Paratyphi B; assay: Bactericidal activity against Salmonella paratyphi B after 24 hrs by two fold dilution method; format: functional; how it was run: as §4
Shigella flexneri [26] = assay: Bactericidal activity against Shigella flexneri MTCC 1457 after 24 hrs by two fold dilution method; format: functional; conditions: MTCC 1457, 24 h; how it was run: as §4
Pseudomonas aeruginosa [27] = assay: Bactericidal activity against Pseudomonas aeruginosa MTCC 741 after 24 hrs by two fold dilution method; format: functional; conditions: MTCC 741, 24 h; how it was run: as §4
Candida albicans [28] = assay: Fungicidal activity against Candida albicans MTCC 227 after 48 to 72 hrs by two fold dilution method; format: functional
Malassezia pachydermatis [29] = assay: Fungicidal activity against Malassezia pachydermatis after 48 to 72 hrs by two fold dilution method; format: functional
Bacillus subtilis [30] = assay: Antimicrobial activity against Bacillus subtilis MTCC 441 at 1 mg/disc after 24 hrs by disc diffusion assay; format: functional; how it was run: as §1
Micrococcus luteus [31] = assay: Antimicrobial activity against Micrococcus luteus MTCC 106 at 1 mg/disc after 24 hrs by disc diffusion assay; format: functional; how it was run: as §1
Klebsiella aerogenes [32] = assay: Antimicrobial activity against Enterobacter aerogenes MTCC 111 at 1 mg/disc after 24 hrs by disc diffusion assay; format: functional; how it was run: as §1
Staphylococcus aureus [33] = assay: Antimicrobial activity against Staphylococcus aureus MTCC 96 at 1 mg/disc after 24 hrs by disc diffusion assay; format: functional; how it was run: as §1
Salmonella typhimurium [34] = assay: Antimicrobial activity against Salmonella typhimurium MTCC 1251 at 1 mg/disc after 24 hrs by disc diffusion assay; format: functional, Salmonella enterica subsp. enterica serovar Typhimurium; how it was run: as §1
Klebsiella pneumoniae [35] = assay: Antimicrobial activity against Klebsiella pneumoniae MTCC 109 at 1 mg/disc after 24 hrs by disc diffusion assay; format: functional; how it was run: as §1
Proteus vulgaris [36] = assay: Antimicrobial activity against Proteus vulgaris MTCC 1771 at 1 mg/disc after 24 hrs by disc diffusion assay; format: functional; how it was run: as §1
Staphylococcus aureus [37] = assay: Antimicrobial activity against […] Staphylococcus aureus MTCC 96 at 1 mg/disc after 24 hrs by disc diffusion assay; format: functional; how it was run: as §1
[38] = tested on: Salmonella enterica subsp. enterica serovar Paratyphi B; assay: Antimicrobial activity against Salmonella paratyphi B at 1 mg/disc after 24 hrs by disc diffusion assay; format: functional; how it was run: as §1
Shigella flexneri [39] = assay: Antimicrobial activity against Shigella flexneri MTCC 1457 at 1 mg/disc after 24 hrs by disc diffusion assay; format: functional; how it was run: as §1

Row | Structure (SMILES) | inhibition zone (IZ) (Pseudomonas aeruginosa [1]) | inhibition zone (IZ) (Candida albicans [2]) | inhibition zone (IZ) (Malassezia pachydermatis [3]) | MIC (Bacillus subtilis [4]) | MIC (Micrococcus luteus [5]) | MIC (Klebsiella aerogenes [6]) | MIC (Staphylococcus aureus [7]) | MIC (Salmonella typhimurium [8]) | MIC (Klebsiella pneumoniae [9]) | MIC (Proteus vulgaris [10]) | inhibition zone (IZ) (Bacillus subtilis [30]) | inhibition zone (IZ) (Micrococcus luteus [31]) | inhibition zone (IZ) (Klebsiella aerogenes [32]) | inhibition zone (IZ) (Staphylococcus aureus [33]) | inhibition zone (IZ) (Salmonella typhimurium [34]) | inhibition zone (IZ) (Klebsiella pneumoniae [35]) | inhibition zone (IZ) (Proteus vulgaris [36]) | inhibition zone (IZ) (Staphylococcus aureus [37]) | inhibition zone (IZ) [38] | inhibition zone (IZ) (Shigella flexneri [39]) | further results
1 | CC(C)C[C@@H](C)N[C@@H](C)[C@H](O)c1ccccc1.Cl | 17 mm | 17 mm | 16 mm | 125 µg/mL | 62.5 µg/mL | 125 µg/mL | 62.5 µg/mL | 125 µg/mL | 62.5 µg/mL | 125 µg/mL | 15 mm | 16 mm | 14 mm | 17 mm | 14 mm | 16 mm | 15 mm | 16 mm | 13 mm | 15 mm | MIC (Staphylococcus aureus [11]): 62.5 µg/mL; MIC [12]: 125 µg/mL; MIC (Shigella flexneri [13]): 125 µg/mL; MIC (Pseudomonas aeruginosa [14]): 62.5 µg/mL; MIC (Candida albicans [15]): 62.5 µg/mL; MIC (Malassezia pachydermatis [16]): 62.5 µg/mL; MBC (Bacillus subtilis [17]): 250 µg/mL; MBC (Micrococcus luteus [18]): 62.5 µg/mL; MBC (Klebsiella aerogenes [19]): 125 µg/mL; MBC (Staphylococcus aureus [20]): 125 µg/mL; MBC (Salmonella typhimurium [21]): 250 µg/mL; MBC (Klebsiella pneumoniae [22]): 62.5 µg/mL; MBC (Proteus vulgaris [23]): 250 µg/mL; MBC (Staphylococcus aureus [24]): 125 µg/mL; MBC [25]: 250 µg/mL; MBC (Shigella flexneri [26]): 250 µg/mL; MBC (Pseudomonas aeruginosa [27]): 125 µg/mL; MFC (Candida albicans [28]): 62.5 µg/mL; MFC (Malassezia pachydermatis [29]): 62.5 µg/mL
2 | CC[C@H](C)N[C@H](C)[C@@H](O)c1ccccc1.Cl (mixture of isomers) | 10 mm | inactive | 10 mm |  |  |  |  |  |  |  | inactive | 10 mm | inactive | inactive | 10 mm | inactive | 10 mm | inactive | inactive | inactive | 
3 | COc1ccc([C@H](C)N[C@H](C)[C@@H](O)c2ccccc2)cc1.Cl | 14 mm | 16 mm | 19 mm | 62.5 µg/mL | 62.5 µg/mL | 62.5 µg/mL | 62.5 µg/mL | 125 µg/mL | 62.5 µg/mL | 62.5 µg/mL | 18 mm | 19 mm | 18 mm | 17 mm | 14 mm | 17 mm | 18 mm | 18 mm | 17 mm | 17 mm | MIC (Staphylococcus aureus [11]): 62.5 µg/mL; MIC [12]: 125 µg/mL; MIC (Shigella flexneri [13]): 62.5 µg/mL; MIC (Pseudomonas aeruginosa [14]): 125 µg/mL; MIC (Candida albicans [15]): 62.5 µg/mL; MIC (Malassezia pachydermatis [16]): 62.5 µg/mL; MBC (Bacillus subtilis [17]): 125 µg/mL; MBC (Micrococcus luteus [18]): 125 µg/mL; MBC (Klebsiella aerogenes [19]): 125 µg/mL; MBC (Staphylococcus aureus [20]): 125 µg/mL; MBC (Salmonella typhimurium [21]): 250 µg/mL; MBC (Klebsiella pneumoniae [22]): 125 µg/mL; MBC (Proteus vulgaris [23]): 125 µg/mL; MBC (Staphylococcus aureus [24]): 125 µg/mL; MBC [25]: 250 µg/mL; MBC (Shigella flexneri [26]): 125 µg/mL; MBC (Pseudomonas aeruginosa [27]): 250 µg/mL; MFC (Candida albicans [28]): 62.5 µg/mL; MFC (Malassezia pachydermatis [29]): 62.5 µg/mL
